The test system of data set [1] is Enterococcus faecium. In words: Antimicrobial activity against Enterococcus faecium ATCC 19634 after 24 hrs by broth microdilution method. In kind it is functional. Conditions: ATCC 19634, 24 h. Background: In broth dilution the organism is exposed to a series of concentrations in liquid medium.
Data set [2] is described as follows: Critical micelle concentration of the compound. In kind it is ADME. In short, it runs like this: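 Static light scattering at 90° (excitation and emission 400 nm) on compound dissolved at 500 μg/mL in yeast–dextrose broth at room temperature, measured over successive dilutions; cmc taken from the inflection point where intensity rises steeply then falls after a local maximum.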

A further data set concerns Klebsiella pneumoniae. The experiment in a line: Antimicrobial activity against beta-lactam-resistant Klebsiella pneumoniae ATCC 700603 after 24 hrs by broth microdilution method. In kind it is functional. The note with it: ATCC 700603, 24 h. In outline: (§1)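 Broth microdilution per CLSI, 24 h at 37 °C. Inoculum is a 6 h 37 °C culture diluted to ~10^5 CFU/mL (yeast–dextrose broth for MRSA and K. pneumoniae). 50 μL of 2-fold dilutions in water plus 150 μL bacteria. Read by OD600, triplicates, run at least twice. MIC is taken from a sigmoidal fit as the point where OD equals the bacteria-free control.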

The test system of data set [3] is Escherichia coli. In words: Antimicrobial activity against Escherichia coli MTCC 443 after 24 hrs by broth microdilution method. The format is functional. Conditions: MTCC 443, 24 h. In outline:
(§2)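 Broth microdilution per CLSI: 6 h cultures (37 °C) diluted to ~10^5 CFU/mL; 2-fold serial dilutions in sterile water added to bacteria; 24 h at 37 °C; OD600 read. Triplicates, experiment done at least twice; mean OD vs concentration fitted sigmoidally, MIC taken where OD matched the no-bacteria control. E. coli grown in LB broth, S. aureus in yeast–dextrose broth.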

The subject of data set [4] is Enterococcus faecium. The experiment in a line: Antimicrobial activity against vancomycin-resistant Enterococcus faecium ATCC 51559 after 24 hrs by broth microdilution method. Conditions: ATCC 51559, 24 h. The format is functional. In outline: as §1
Data set [5] in a line: Hemolytic activity in human erythrocytes after 1 hr by spectrophotometry. In kind it is ADME, cell-based, Erythrocyte. In short, it runs like this: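 Fresh heparinised human erythrocytes suspended to 5 vol % in PBS pH 7.4, mixed with serially diluted compound, 1 h at 37 °C; no-compound and 1 vol % Triton X-100 controls. Supernatant A540 after centrifugation gave % hemolysis; triplicates averaged, sigmoidal fit gave HC50.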

In data set [6] the test system is Staphylococcus aureus. In words: Antimicrobial activity against methicillin-resistant Staphylococcus aureus ATCC 33591 after 24 hrs by broth microdilution method. Conditions: ATCC 33591, 24 h. In kind it is functional. In short, it runs like this: as §1
Data set [7] deals with Staphylococcus aureus. In words: Antimicrobial activity against Staphylococcus aureus MTCC 737 after 24 hrs by broth microdilution method. In kind it is functional. The note with it: MTCC 737, 24 h. In short, it runs like this:
as §2

Data set [8] concerns Escherichia coli. In words: Antimicrobial activity against Escherichia coli MTCC 443 assessed as leakage of K+ at 12 times MIC using PBFI-AM by fluorescence spectroscopy. The format is functional, organism-based.
In data set [9] the test system is Staphylococcus aureus. The experiment in a line: Ratio of MIC for Staphylococcus aureus MTCC 737 after 2 hrs in presence of 50% human plasma to MIC for Staphylococcus aureus MTCC 737 after 2 hrs. The format is functional. In outline: (§3)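 Compound mixed 1:1 with fresh human plasma (50% plasma) and held at 37 °C; at 0, 2, 4, 6, 12 and 24 h aliquots were diluted 2-fold in 0.9% saline.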

Data set [10] relates to Staphylococcus aureus. In words: Antimicrobial activity against Staphylococcus aureus MTCC 737 assessed as leakage of K+ at 12 times MIC using PBFI-AM by fluorescence spectroscopy. In kind it is functional, organism-based.
For data set [11], the system named is Staphylococcus aureus. In words: Ratio of MIC for Staphylococcus aureus MTCC 737 after 4 hrs in presence of 50% human plasma to MIC for Staphylococcus aureus MTCC 737 after 4 hrs. The format is functional. In outline:
as §3

In data set [12] the test system is Staphylococcus aureus. The experiment in a line: Antimicrobial activity against Staphylococcus aureus MTCC 737 assessed as membrane depolarization at 12 times MIC using DiSC3 by fluorescence spectroscopy. The format is functional, organism-based. In short, it runs like this: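 Mid-log S. aureus washed and resuspended in 5 mM HEPES, 5 mM glucose, 100 mM KCl (1:1:1); 2 μM DiSC3(5) added, 20 min preincubation.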

For data set [13], the system named is Escherichia coli. In words: Antimicrobial activity against Escherichia coli MTCC 443 assessed as membrane permeabilization at 12 times MIC by propidium iodide staining method. In kind it is functional, organism-based.
The test system of data set [14] is Staphylococcus aureus. The experiment in a line: Antimicrobial activity against Staphylococcus aureus MTCC 737 assessed as membrane permeabilization at 12 times MIC by propidium iodide staining method. The format is functional, organism-based.
In data set [15] the test system is Staphylococcus aureus. The experiment in a line: Bactericidal activity against Staphylococcus aureus MTCC 737 assessed as log reduction in CFU/ml at 6 times MIC by time-kill assay relative to control. In kind it is functional.
Data set [16] deals with Staphylococcus aureus. The experiment in a line: Antimicrobial activity against Staphylococcus aureus MTCC 737 at sub-MIC measured after 20 passages by broth microdilution method. The format is functional, organism-based.
The nature of data set [17]: Cytotoxicity against mouse RAW264.7 cells after 1 hr by MTT assay. Conditions: raw264.7, 1 h. The format is cell-based. In outline: (§4)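 RAW 264.7 cells grown in DMEM with 10% FBS to ~70–80% confluency, exposed to serially diluted compound 1 h at 37 °C, 5% CO2; untreated and Triton X-100 controls. MTT (5 mg/mL) 4 h, formazan dissolved in DMSO, OD 570 nm; viability normalised to controls, triplicates, sigmoidal fit for 50% viability.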
(Tetrazolium dyes change colour on reduction, which living cells bring about.)

In data set [18] the test system is Escherichia coli. The experiment in a line: Antimicrobial activity against Escherichia coli MTCC 443 at sub-MIC measured after 30 passages by broth microdilution method. In kind it is functional, organism-based.
The test system of data set [19] is Staphylococcus aureus. In words: Ratio of MIC for Staphylococcus aureus MTCC 737 after 4 hrs in presence of 50% human serum to MIC for Staphylococcus aureus MTCC 737 after 4 hrs. In kind it is functional. In outline: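 Compound mixed 1:1 with human serum (50% serum) and held at 37 °C; at 0, 2 and 4 h the mixture was serially 2-fold diluted in 0.9% saline. Activity against S. aureus then tested in triplicate by the standard broth microdilution MIC protocol.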

Data set [20] has as its system Escherichia coli. In words: Antimicrobial activity against Escherichia coli MTCC 443 assessed as increase in MIC measured after 30 passages by broth microdilution method relative to control. In kind it is functional.
The test system of data set [21] is Staphylococcus aureus. The experiment in a line: Antimicrobial activity against Staphylococcus aureus MTCC 737 after 2 hrs by broth microdilution method in presence of 50% human plasma. The format is functional, organism-based. In outline:
as §3

Data set [22] concerns Staphylococcus aureus. The experiment in a line: Bactericidal activity against Staphylococcus aureus MTCC 737 assessed as log reduction in CFU/ml at 6 times MIC at 15 mins by time-kill assay relative to control. The format is functional.
Data set [23] concerns Staphylococcus aureus. In words: Antimicrobial activity against Staphylococcus aureus MTCC 737 after 4 hrs by broth microdilution method in presence of 50% human plasma. The format is functional, organism-based. In outline: as §3
Data set [24] can be described thus: Cytotoxicity against mouse RAW264.7 cells at 16 ug/ml after 1 hr by MTT assay. In kind it is cell-based. Conditions: raw264.7, 1 h. In short, it runs like this:
as §4

The test system of data set [25] is Staphylococcus aureus. In words: Antimicrobial activity against Staphylococcus aureus MTCC 737 assessed as increase in MIC measured after 20 passages by broth microdilution method relative to control. The format is functional.

The MIC is the smallest concentration in the dilution series that meets the test's criterion for growth inhibition. A lower MIC goes with a more susceptible organism. In general, HC50 refers to the concentration giving 50% haemolysis. Lower therefore signals stronger haemolysis.

Activity calls are given as the source filed them.

Take `CCCCCCCCCC(=O)N(CCCNC(=O)[C@@H](N)Cc1ccccc1)CCCNC(=O)[C@@H](N)Cc1ccccc1.O=C(O)C(F)(F)F.O=C(O)C(F)(F)F`: the MIC against Enterococcus faecium [1] is 29 µg/mL; with Klebsiella pneumoniae, 57 µg/mL; in the data set on Escherichia coli [3] it was 19 µg/mL; in the data set on Enterococcus faecium [4], 14 µg/mL; with Staphylococcus aureus [6], 20 µg/mL; in the data set on Staphylococcus aureus [7] it was 15 µg/mL. This compound also yielded a CMC in data set [2] of 156 µg/mL. This compound also came in with an HC50 at 1 h in [5] of 187 µg/mL.

For `CCCCCCCCCCCCCCCCCC(=O)N(CCCNC(=O)[C@@H](N)Cc1ccccc1)CCCNC(=O)[C@@H](N)Cc1ccccc1.O=C(O)C(F)(F)F.O=C(O)C(F)(F)F`, the MIC against Enterococcus faecium [1] was determined as 10 µg/mL; against Klebsiella pneumoniae, 87 µg/mL; with Escherichia coli [3] it was 248 µg/mL; against Enterococcus faecium [4] it was 2.9 µg/mL; in the data set with Staphylococcus aureus [6], 5.2 µg/mL; in the data set on Staphylococcus aureus [7] it was 11 µg/mL. Moreover, the CMC in [2] was determined as 20 µg/mL. Also, the HC50 at 1 h in data set [5] was 65 µg/mL.

For `CCCCCCCCCCCC(=O)N(CCCNC(=O)[C@@H](N)Cc1ccccc1)CCCNC(=O)[C@@H](N)Cc1ccccc1.O=C(O)C(F)(F)F.O=C(O)C(F)(F)F`, the result in the data set on Escherichia coli [8], with Staphylococcus aureus [10], with Staphylococcus aureus [12], with Escherichia coli [13] and with Staphylococcus aureus [14] was Active. The results for the “fold change (FC)” value in the data set on Staphylococcus aureus [9] and with Staphylococcus aureus [11] were 2 and 4, respectively. For the same compound, the MIC in the data set with Enterococcus faecium [1] was 4 µg/mL; in the data set with Klebsiella pneumoniae, 8 µg/mL; in the data set on Escherichia coli [3], 10 µg/mL; in the data set with Enterococcus faecium [4], 2.3 µg/mL; against Staphylococcus aureus [6], 3.3 µg/mL; with Staphylococcus aureus [7], 3.6 µg/mL. In addition, in data set [2], the CMC was determined as 40 µg/mL. Also, the FC in the data set on Staphylococcus aureus [15] is 3. In addition, in data set [5], the HC50 at 1 h is 171 µg/mL.

With `CCCCCCCCCCCCCC(=O)N(CCCN)CCCN.O=C(O)C(F)(F)F.O=C(O)C(F)(F)F`, the MIC is 27 µg/mL against Enterococcus faecium [1]; 47 µg/mL against Klebsiella pneumoniae; 28 µg/mL in the data set with Escherichia coli [3]; 23 µg/mL with Enterococcus faecium [4]; 15 µg/mL against Staphylococcus aureus [6]; 18 µg/mL in the data set on Staphylococcus aureus [7]. This compound also gave an HC50 at 1 h in data set [5] of 72 µg/mL.

In the case of `CCCCCCCCCCCCCCCC(=O)N(CCCN)CCCN.O=C(O)C(F)(F)F.O=C(O)C(F)(F)F`, the MIC is 2.8 µg/mL in the data set on Enterococcus faecium [1]; 65 µg/mL against Klebsiella pneumoniae; 14 µg/mL in the data set with Escherichia coli [3]; 2.4 µg/mL against Enterococcus faecium [4]; 11 µg/mL in the data set on Staphylococcus aureus [6]; 12 µg/mL in the data set with Staphylococcus aureus [7]. This compound also gave an HC50 at 1 h in data set [5] of 52 µg/mL.

For the compound `CCCCCCCCCCCC(=O)N(CCCNC(=O)[C@H](N)Cc1ccccc1)CCCNC(=O)[C@H](N)Cc1ccccc1.O=C(O)C(F)(F)F.O=C(O)C(F)(F)F`, the outcome in the data set on Staphylococcus aureus [16], in the data set with Escherichia coli [8], in the data set with Escherichia coli [18], with Staphylococcus aureus [10], in the data set on Staphylococcus aureus [12] and with Escherichia coli [13] was Active. For the same compound, the outcome in the data set with Staphylococcus aureus [14], in the data set with Staphylococcus aureus [21] and in the data set on Staphylococcus aureus [23] was Active. The Activity result in [17] and in [24] was “Non-toxic” throughout. Also, the “fold change (FC)” value was found to be 2 in the data set on Staphylococcus aureus [19], 250 in the data set with Escherichia coli [20] and 800 with Staphylococcus aureus [25]. Further, the MIC was 2.8 µg/mL with Enterococcus faecium [1]; 6.5 µg/mL in the data set on Klebsiella pneumoniae; 10 µg/mL against Escherichia coli [3]; 2.4 µg/mL against Enterococcus faecium [4]; 4.2 µg/mL in the data set on Staphylococcus aureus [6]; 3.5 µg/mL in the data set with Staphylococcus aureus [7]. Besides, the FC in the data set on Staphylococcus aureus [22] and in the data set on Staphylococcus aureus [15] was 3 each time. For the same compound, the CMC in data set [2] turned out to be 40 µg/mL. In addition, the HC50 at 1 h in data set [5] was 209 µg/mL.

The record behind these values is ChEMBL document CHEMBL3352498, “Membrane active phenylalanine conjugated lipophilic norspermidine derivatives with selective antibacterial activity” (J Med Chem, 2014).
